Compound activity (PubChem BioAssay)
Pf Dd2 inh – blocks growth of Plasmodium falciparum Dd2 parasites; activity change, % at 10 µM; P. falciparum Dd2 growth, SYBR Green, 72 h; hits give low values; actives 2.3% (n = 94,000); in the data active = activity change below about -80%; inconclusive = no clear call, values can overlap the other calls
T cruzi growth-1 – T. cruzi proliferation inhibition; inhibition, % at 8.34 µM; actives 5.9% (n = 77,000); T. cruzi beta-gal in NIH3T3, GalScreen luminescence, 90 h;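 active = mean inhibition above about 93%, with at least 55% of replicates each passing it, limit read from the data, passing the limit was not always enough; inconclusive = only one of those two conditions holds; inactive = neither condition holds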
KDM4C inh – blocks human GASC-1 (KDM4C) demethylase activity; actives 0.15% (n = 96,000); AID 720574; GST-KDM4C 2-372, H3K9me3 peptide, LANCE TR-FRET; Q9H3R0; inhibition, % at 12.5 µM;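 active = mean replicate inhibition above about 25%, with at least 55% of replicates also reaching it, limit read from the data, passing the limit was not always enough; inconclusive = only one of those two conditions met; inactive = neither condition met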
Target sequence (Q9H3R0 2-372 limits assumed): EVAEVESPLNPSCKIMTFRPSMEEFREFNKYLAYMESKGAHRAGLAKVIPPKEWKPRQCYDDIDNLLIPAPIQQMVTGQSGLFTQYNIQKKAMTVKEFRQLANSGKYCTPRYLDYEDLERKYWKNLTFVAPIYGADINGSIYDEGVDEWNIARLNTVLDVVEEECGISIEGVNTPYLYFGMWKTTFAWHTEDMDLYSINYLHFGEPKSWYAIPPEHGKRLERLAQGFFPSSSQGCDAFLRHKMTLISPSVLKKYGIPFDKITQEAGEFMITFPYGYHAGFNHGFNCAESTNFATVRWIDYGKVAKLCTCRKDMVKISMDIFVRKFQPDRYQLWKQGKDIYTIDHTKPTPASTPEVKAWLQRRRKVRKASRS
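Material: GST-tagged GASC-1 (JMJD2C) catalytic fragment, aa 2-372. Input: enzyme final amount 10 nM. Medium: HEPES buffer, pH 7.5, plus ascorbate. Reagent: H3K9me3 peptide substrate, Fe(II), 2-oxoglutarate. Doses: single dose. Times: reaction 30 min RT, detection step 1 h RT. Measured by: LANCE TR-FRET. Evaluation: Fall in 671/618 emission ratio as inhibition.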
IDH1 R132H inh – IDH1 R132H (human) inhibition. O75874. IDH1 R132H reductase, diaphorase/resazurin fluorescence, 60 min. inhibition, % at 10 µM. actives 0.18% (n = 70,000); in the data active = inhibition above about 34%; inconclusive = no clear call, values can overlap the other calls; inactive = below about 11%;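 note: 0% = DMSO and 100% = no enzyme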
T cruzi growth-2 – blocks T. cruzi growth in NIH3T3 host cells | T. cruzi beta-gal in NIH3T3, GalScreen luminescence, 90 h | inhibition, % at 8.35 µM | shares compounds with T cruzi growth-1 | AID 651739 | actives 72% (n = 5,600);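 active = mean replicate inhibition above about 95% and at least 55% of replicates individually reaching it, limit read from the data; inconclusive = only one of the two criteria is met; inactive = neither criterion is met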
T cruzi growth-3 – blocks T. cruzi growth in NIH3T3 host cells. shares compounds with T cruzi growth-1. T. cruzi beta-gal in NIH3T3, GalScreen luminescence, 90 h. inhibition, % at 2.09 µM. actives 21% (n = 5,600);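 active = mean inhibition above about 95%, with at least 55% of replicates also reaching it, limit read from the data; inconclusive = meets just one of the two conditions; inactive = meets neither condition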;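 note: plate controls were neutral control median for no effect and positive control median for full effect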
3T3 cytotox – NIH/3T3 (mouse) viability loss | AID 651742 | actives 14% (n = 5,600) | NIH/3T3 viability, CellTiter-Glo ATP luminescence, 90 h | shares compounds with T cruzi growth-1 | cytotoxicity (signal decrease), % at 8.35 µM;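 active = mean signal decrease across replicates above about 35% based on untreated-well scatter, with enough replicates individually passing, limit read from the data; inconclusive = no rule stated though some were filed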;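 note: 0% = median of neutral control wells and 100% = median of positive control wells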
NIH3T3 tox 2 – NIH/3T3 (mouse) viability loss. shares compounds with T cruzi growth-1. NIH/3T3 viability, CellTiter-Glo ATP luminescence, 90 h. inhibition, % at 24.9 µM. actives 56% (n = 5,600);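 active = mean loss of cell viability signal at or above a set limit, and enough replicates individually reaching it; inconclusive = meets only the mean limit or only the replicate share; inactive = meets neither condition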;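 note: 0% = median of neutral control wells and 100% = median of positive control wells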
Starred values were filed as active, the others as inactive; ? = inconclusive; . = no result shown. A selection: hits, their analogues and other compounds. The true share with any hit is near 5.8%.

SMILES | Pf Dd2 inh | T cruzi growth-1 | KDM4C inh | IDH1 R132H inh | T cruzi growth-2 | T cruzi growth-3 | 3T3 cytotox | NIH3T3 tox 2
C[C@H](CO)N1C[C@H](C)[C@@H](CN(C)Cc2ccc(-c3ccccc3)cc2)Oc2cc(C#C[C@@H](C)O)ccc2S1(=O)=O | -61.1 | 97.0* | -1.4 | . | 87.2 | 107.1* | 108.7* | 103.5*
C[C@H]1CN([C@@H](C)CO)C(=O)c2cc(C#CCC3CCCC3)cnc2O[C@@H]1CN(C)Cc1ccccn1 | -56.0 | 104.2* | 7.0 | 0.0 | 100.7* | 46.5 | 5.9 | 106.6*
Cc1ccc(-c2nc3ccccc3o2)cc1NC(=O)CN1C(=O)c2ccccc2C1=O | . | . | . | 0.3 | . | . | . | .
Cc1cc(C)nc(NS(=O)(=O)c2ccc(NC(=S)NC(=O)c3ccccc3Br)cc2)n1 | . | . | . | 0.1 | . | . | . | .
Cc1ccc(-c2ccc3c(c2)O[C@H](CN(C)C(=O)C2CCCCC2)[C@@H](C)CN([C@@H](C)CO)S3(=O)=O)cc1 | -40.7 | 123.3* | -1.7 | . | 102.3* | 100.4* | 2.5 | 104.3*
C[C@H](CO)N1C[C@H](C)[C@@H](CN(C)C(=O)Cc2ccccc2)Oc2cc(C#Cc3ccccc3F)ccc2S1(=O)=O | ? | 123.5* | -4.1 | 0.2 | 85.4 | 91.7 | -0.7 | 0.9
C[C@@H]1CCCCO[C@H](CN(C)C(=O)Nc2ccc(F)cc2)[C@H](C)CN([C@@H](C)CO)C(=O)c2cc(NC(=O)Cc3ccccc3)ccc2O1 | -81.8* | 103.4* | -2.3 | 0.4 | 103.8* | 33.4 | -17.6 | -11.9
O=C(CSc1ncn(-c2ccccc2)n1)Nc1ccc(Cl)cc1Cl | . | . | . | 0.2 | . | . | . | .
O=C(Nc1ccccc1F)N1CCCCN2[C@H](CO)[C@H](c3ccc(C#Cc4cccnc4)cc3)[C@H]2C1 | -48.5 | 100.8* | -0.7 | . | 108.9* | 64.1 | 26.8 | 69.5*
OC[C@@H]1[C@H](c2ccccc2)C2(CN(Cc3ccccc3)C2)N1Cc1ccncc1 | -52.8 | . | 1.8 | . | . | . | . | .
C[C@@H]1CCCCO[C@H](CN(C)S(=O)(=O)c2cn(C)cn2)[C@@H](C)CN([C@@H](C)CO)C(=O)c2cc(NS(C)(=O)=O)ccc2O1 | -25.3 | -51.5 | 0.7 | -2.4 | . | . | . | .
C[C@@H]1CN([C@@H](C)CO)C(=O)c2ccccc2-c2ccccc2CO[C@H]1CN(C)C(=O)Nc1ccnc(N2CCOCC2)c1 | -12.2 | 108.7* | -1.0 | -1.1 | 102.2* | 91.9 | 6.1 | 11.4
Cc1nnn(C23CC4CC(CC(C(=O)NC5CCCCCC5)(C4)C2)C3)n1 | . | . | . | -0.2 | . | . | . | .
C[C@@H]1CN([C@H](C)CO)C(=O)c2cc(NC(=O)Nc3ccc(C(F)(F)F)cc3)ccc2O[C@@H](C)CCCCO[C@H]1CN(C)C(=O)c1ccccc1 | -17.6 | ? | -0.2 | . | 103.2* | 112.8* | 2.8 | 3.2
CN(C)C(=O)c1cccc(-c2ccc([C@H]3[C@H](CO)N4CCCCN(CCC(F)(F)F)C[C@@H]34)cc2)c1 | -19.8 | 104.8* | -0.1 | . | 108.5* | 86.4 | 5.4 | 25.4*
COc1ccc(CN(C)C[C@H]2Oc3ccc(NS(=O)(=O)c4c(C)noc4C)cc3CC(=O)N([C@@H](C)CO)C[C@H]2C)cc1 | 3.3 | 20.3 | 2.7 | . | . | . | . | .
CC(C)NC(=O)Nc1ccc2c(c1)C(=O)N([C@H](C)CO)C[C@@H](C)[C@H](CN(C)C(=O)Nc1ccc(C(F)(F)F)cc1)OCCCC[C@@H](C)O2 | -52.5 | 89.1 | -0.4 | . | . | . | . | .
COc1ccc(NC(=O)N(C)C[C@H]2OCCCC[C@@H](C)Oc3ccc(NC(=O)Nc4ccc(C(F)(F)F)cc4)cc3C(=O)N([C@@H](C)CO)C[C@H]2C)cc1 | -62.0 | 108.5* | -0.1 | . | 105.5* | 112.5* | 10.2 | 5.5
COc1ccccc1CNC(=O)C[C@H]1C[C@H]2c3cc(NC(=O)Nc4ccc(C(F)(F)F)cc4)ccc3O[C@H]2[C@H](CO)O1 | -61.2 | 133.8* | 2.6 | 0.4 | 107.5* | 52.4 | -20.5 | -19.3
C[C@@H]1CCCCO[C@@H](CN(C)S(=O)(=O)c2cccs2)[C@@H](C)CN([C@@H](C)CO)C(=O)c2cc(NC(=O)Nc3ccccc3)ccc2O1 | . | 54.1 | -1.1 | . | . | . | . | .
